≈ marks a conversion by molar mass, not a printed value. Where “and” joins values, the source holds several entries; their conditions need not be identical. Equal values may be shown once. Entries after “also recorded” stand apart in the source; their conditions may differ.
How the values were obtained:
[1] = Encapsulation of PMF in oil-in-water nanoemulsions; format: physicochemical
Method in brief: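 Oil phase was 1 wt% PMF dissolved in MCT at 90–100 °C. Aqueous phase was 2 wt% Tween 20 in 5 mM phosphate, pH 7.0. Both were kept above 50 °C, blended 2 min, then given five microfluidizer passes at 12,000 psi. Oil content was 2.5–20 % at a PMF:oil ratio of 1:100 (initial 0.56–5.6 mM). After storage, dispersed and total PMF (remixed sample) were measured by UV-vis at 330 nm.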

[2] = Solubility of PMF in simulated small intestinal fluids; format: physicochemical; conditions: 0.05 % PVA or HPMC in SSIF
Method in brief: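 PMF in DMSO was mixed with buffer, fasted SSIF or fed SSIF (150 mM NaCl, 10 mM CaCl₂, 15 mg/mL bile, 2.4 mg/mL lipase), with or without 0.05 % PVA or HPMC. Samples were stirred constantly for 72 h at 37 °C and centrifuged to remove crystals. Soluble PMF in the supernatant was measured by UV-vis at 330 nm.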

[3] = cited from earlier work
[4] = Organic phase solubility of PMF; format: physicochemical
Method in brief: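 Thermal quenching: weighed PMF was stirred into MCT or LCT (corn oil) for 1 h at 90–100 °C, cooled to 25 °C and held up to 72 h. Crystals were inspected visually and by optical microscopy. Saturation concentration was the mean of four measurements at the highest PMF loadings.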

[5] = In vitro digestion model; format: in vitro ADME; conditions: 20 wt% MCT nanoemulsion, 2.8 mM PMF, Fa-SSIF
Method in brief: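 A nanoemulsion (20 wt% MCT, 2 wt% Tween 20, 2.8 mM PMF) was added to fasted SSIF (100 mM NaCl, 5 mM CaCl₂, 5 mg/mL bile extract, 0.6 mg/mL lipase, 5 mM phosphate). It was equilibrated 10 min to 37 °C at pH 7.00, and lipolysis was started with pancreatic extract. pH was held by pH-stat with 2 M NaOH. Timed samples were stopped with 4-BBBA and centrifuged (4000 rpm, 30 min, RT). The supernatant micelle phase was diluted 1:10 in DMSO and read at 330 nm. Done in triplicate.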

[6] = Theoretical prediction
Method in brief: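 Calculated, not measured: maximum PMF dissolvable in the oil-water system at equilibrium was derived with a mass-balance equation (Eq. 1). Inputs were the masses of solute, oil and water and the experimentally measured saturation concentrations of PMF in each carrier oil (thermal quenching) and in buffer (solvent injection), assuming oil-water partitioning.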

[7] = Aqueous phase solubility of PMF; format: physicochemical
Method in brief: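 Solvent injection: 1 % PMF in DMSO was injected into aqueous solutions of water-soluble polymers (0–5 %) or polymer-free buffer, giving a final 56 µM PMF. Mixtures were stirred at 120 rpm for 72 h at 25 °C, then centrifuged (4000 rpm, 15 min) to remove crystals. Supernatant PMF was read by UV-vis at 330 nm against a calibration curve. Runs were done in duplicate or triplicate and reported as mean ± SD.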

[8] = Oil-water partition coefficient estimated from saturation concentrations; format: physicochemical
[9] = rat, 2 to 9 mg per day in a 71 kcal per day diet; cited from earlier work

In the case of `COc1ccc(-c2cc(=O)c3c(O)c(OC)c(OC)c(OC)c3o2)cc1` [PMF, 5-hydroxy-6,7,8,4'-tetramethoxy-flavone], the encapsulation efficiency ([1]; 2.5 % fat (MCT), 20 days storage) is reported as 21%, the “encapsulated PMF in nanoemulsion” value ([1]; 2.5 % fat (MCT), initial 0.56 mM PMF, 20 days storage) is reported as “≈ 0.12 mM” and the encapsulation efficiency ([1]; 5 % fat (MCT), 20 days storage) is reported as 21%. The “encapsulated PMF in nanoemulsion” value ([1]; 5 % fat (MCT), initial 1.4 mM PMF, 20 days storage) was ~0.29 mM, the encapsulation efficiency ([1]; 10 % fat (MCT), 20 days storage) was 20% and the “encapsulated PMF in nanoemulsion” value ([1]; 10 % fat (MCT), initial 2.8 mM PMF, 20 days storage) was ~0.55 mM. The encapsulation efficiency ([1]; 20 % fat (MCT), 20 days storage) was 42%, the “encapsulated PMF in nanoemulsion” value ([1]; 20 % fat (MCT), initial 5.6 mM PMF, 20 days storage) was ~2.33 mM and the encapsulation efficiency ([1]; 20 wt% LCT, initial PMF 5.6 mM, 72 h) was “around 48%”. The encapsulation efficiency ([1]; 20 wt% MCT, initial PMF 5.6 mM, 72 h) was ~69%, the encapsulation efficiency ([1]; 20 wt% oil (LCT or MCT), initial PMF 0.56, 1.4 and 2.8 mM, 72 h) was 75 to 100% and the “effect of water-soluble polymers on solubility in SSIFs” value [2] was “little influence”. The “reported saturation level in pure water” value [3] was “≈ 0.9 µM”, the “saturation concentration in the oil phase (CSO*)” value (from here on “saturation concentration … (CSO*)”) ([4]; LCT) was “around 1.55 mg/mL” and the “saturation concentration … (CSO*)” value ([4]; LCT (corn oil), 25 °C, 72 h storage) was 4.2 mM and 4.2 ± 0.4 mM. For the same compound, the “saturation concentration … (CSO*)” value ([4]; MCT) was ~2.2 mg/mL, the solubility at 72 h ([4]; oil phases (LCT, MCT), 25 °C, oil or lipid, thermodynamic from solid) was 4 to 6 mM (≈ 1430 to 2150 µg/mL) and the “concentration of PMF in the micelle phase” value ([5]; after 3 min digestion) was “around 3 µM”. For the same compound, the “concentration of PMF in the micelle phase” value ([5]; after 120 min digestion) was “around 16 µM”, the “soluble PMF at saturation predicted using Eq. 1” value ([6]; 2.5 % fat MCT nanoemulsion) was 0.15 mM and the “soluble PMF at saturation predicted using Eq. 1” value ([6]; 5 % fat MCT nanoemulsion) was 0.31 mM. The “soluble PMF at saturation predicted using Eq. 1” value ([6]; 10 % fat MCT nanoemulsion) was 0.61 mM, the “soluble PMF at saturation predicted using Eq. 1” value ([6]; 20 % fat MCT nanoemulsion) was 1.22 mM and the “saturation concentration calculated using Eq. 1” value ([6]; 20 wt% LCT nanoemulsion) was 0.84 mM. For the same compound, the “PMF solubilized per 100 g of solution” value ([7]; 0.5 % HPMC aqueous phase) was “about 0.36 mg per 100 g”, the “increase in PMF concentration in aqueous phase by water-soluble polymers” value ([7]; certain types and amounts of polymer (HPMC, PVA)) was ~10 fold and the “saturation concentration in water / buffer solution” value ([7]; no polymer, 25 °C, 72 h) was 0.93 µM and ≈ 0.93 µM. The “effect of polymer on aqueous solubility” value ([7]; polyethylene glycol (PEG)) was “ineffective at increasing solubility; also recorded: little effect”, the solubility kinetic at 72 h ([7]; pure buffer solution, 25 °C, aqueous buffer, kinetic from dmso stock) was 0.33 µg/mL (≈ 0.921 µM) and the “effect of polymer on aqueous solubility” value ([7]; β-cyclodextrin (CD)) was “ineffective at increasing solubility; also recorded: little effect”. The “oil-water partition coefficient KOW (=CSO*/CSW*)” value ([8]; LCT / buffer) was “about 4,520” and the “oil-water partition coefficient KOW (=CSO*/CSW*)” value ([8]; MCT / buffer) was ~6,560.
In the case of `COc1ccc(-c2cc(=O)c3c(OC)c(OC)c(OC)c(OC)c3o2)cc1OC` [nobiletin], the anti-carcinogenic effect [9] is given as “significant anti-carcinogenic effect”.

Source: paper PMC3640569 (Food biophysics, 2012)
